The values that follow come from ChEMBL document CHEMBL2311339, “Identification of GZD824 as an orally bioavailable inhibitor that targets phosphorylated and nonphosphorylated breakpoint cluster region-Abelson (Bcr-Abl) kinase and overcomes clinically acquired mutation-induced resistance against imatinib” (J Med Chem, 2013).

The target of series [1] is Voltage-gated inwardly rectifying potassium channel KCNH2 (Homo sapiens, UniProt Q12809). Put plainly: Inhibition of human ERG expressed in CHO cells at up to 30 uM after 2.5 hrs by Rb+ efflux assay. It counts as cell-based.
For series [2], the system named is BaF3. Description: Antitumor activity against mouse BA/F3 cells expressing wild type BCR-ABL allografted in SCID mouse assessed as induction of tumor regression at 5 mg/kg/day, po qd for 14 days. It counts as functional, organism-based. The method, boiled down: (§1)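 Ba/F3 cells stably expressing Bcr-Abl (wild type or mutant) were grown in RPMI 1640 with 10% FBS and no IL-3, then suspended in saline (2.5 × 10^7 cells/mL) and given as 0.2 mL s.c. in the right flank. Groups were randomised at 100−200 mm3. Once-daily oral gavage for 14 days in DMSO/Cremophor/ethanol/saline vehicle; reference imatinib 50 or 100 mg/kg/day. Volume L × W²/2 every 2 days; n = 10; t test versus vehicle.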

Series [3] is described as follows: Plasma concentration in rat after 24 hrs. It counts as ADME. The method, boiled down:
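Bismesylate salt given to rats as a single iv dose of 5 mg/kg or a single oral dose of 25 mg/kg. Plasma drug levels were followed over time to derive the PK parameters. The 12 h and 24 h plasma levels come from the oral 25 mg/kg dose.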

The test system of series [4] is BaF3. Description: Antitumor activity against mouse BA/F3 cells expressing BCR-ABL T315I mutant allografted in po dosed SCID mouse assessed as inhibition of tumor growth administered qd for 14 days. Type of series: functional, organism-based. The procedure, abridged: as §1
Series [5] deals with Tyrosine-protein kinase ABL1 (Homo sapiens, UniProt P00519). Description: Binding affinity to phosphorylated wild type ABL1 (unknown origin) after 1 hr.
Series [6] is described as follows: Apparent permeability from basolateral to apical side in human Caco2 cells by LC-MS/MS analysis. Type of series: ADME, cell-based. Conditions: Caco-2. On the technique in general: Caco-2 cells form a polarised layer with tight junctions and transporters.
Another series addresses Cytochrome P450 2E1 (Homo sapiens, UniProt P05181). Description: Inhibition of human recombinant CYP2E1 at 30 uM after 30 mins. It counts as ADME. Conditions: recombinant enzyme, 0.5 h.
The subject of another series is KU812. Description: Antitumor activity against human KU812 cells xenografted in mouse assessed as induction of tumor regression at 1 mg/kg, po qd for 14 days. Type of series: functional, organism-based. More on the design: dose 1 mg/kg. For orientation: Xenograft models place foreign cells or tissue in a host animal.
Series [7] can be described thus: Antitumor activity against mouse BA/F3 cells expressing BCR-ABL T315I mutant allografted in SCID mouse assessed as increase in median survival at 20 mg/kg/day, po qd for 10 days. Type of series: functional, BaF3. The method, boiled down: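 Ba/F3 Bcr-Abl T315I cells stably carrying firefly luciferase, in saline, were injected i.v. into SCID nude mice (2 × 10^6 cells/0.1 mL). Imaging began 5−7 days later: i.p. D-luciferin, halothane anaesthesia, images after 5 min. Mice were randomised by signal and dosed by oral gavage once daily for 10 days (5, 10, 20 mg/kg/day; imatinib 100 mg/kg; vehicle). Luminescence was quantified; survival by Kaplan−Meier with log-rank test.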

In the next series the test system is K562. Description: Antitumor activity against human K562 cells xenografted in mouse assessed as eradication of tumor at 5 to 10 mg/kg, po qd for 6 days. Type of series: functional, organism-based.
Series [8] can be described thus: Cytotoxicity against mouse BA/F3 cells expressing BCR-ABL H396R mutant assessed as growth inhibition after 72 hrs by CCK-8 assay. The settings on record: BaF3, 72 h. In general terms: Tetrazolium assays rely on reduction of a dye to a coloured formazan, in cell work by metabolically active cells.

Molecules are shown by their SMILES. The source made the active and inactive calls. No cut-off for these calls is given here.

Chain of Voltage-gated inwardly rectifying potassium channel KCNH2 (Q12809 whole entry): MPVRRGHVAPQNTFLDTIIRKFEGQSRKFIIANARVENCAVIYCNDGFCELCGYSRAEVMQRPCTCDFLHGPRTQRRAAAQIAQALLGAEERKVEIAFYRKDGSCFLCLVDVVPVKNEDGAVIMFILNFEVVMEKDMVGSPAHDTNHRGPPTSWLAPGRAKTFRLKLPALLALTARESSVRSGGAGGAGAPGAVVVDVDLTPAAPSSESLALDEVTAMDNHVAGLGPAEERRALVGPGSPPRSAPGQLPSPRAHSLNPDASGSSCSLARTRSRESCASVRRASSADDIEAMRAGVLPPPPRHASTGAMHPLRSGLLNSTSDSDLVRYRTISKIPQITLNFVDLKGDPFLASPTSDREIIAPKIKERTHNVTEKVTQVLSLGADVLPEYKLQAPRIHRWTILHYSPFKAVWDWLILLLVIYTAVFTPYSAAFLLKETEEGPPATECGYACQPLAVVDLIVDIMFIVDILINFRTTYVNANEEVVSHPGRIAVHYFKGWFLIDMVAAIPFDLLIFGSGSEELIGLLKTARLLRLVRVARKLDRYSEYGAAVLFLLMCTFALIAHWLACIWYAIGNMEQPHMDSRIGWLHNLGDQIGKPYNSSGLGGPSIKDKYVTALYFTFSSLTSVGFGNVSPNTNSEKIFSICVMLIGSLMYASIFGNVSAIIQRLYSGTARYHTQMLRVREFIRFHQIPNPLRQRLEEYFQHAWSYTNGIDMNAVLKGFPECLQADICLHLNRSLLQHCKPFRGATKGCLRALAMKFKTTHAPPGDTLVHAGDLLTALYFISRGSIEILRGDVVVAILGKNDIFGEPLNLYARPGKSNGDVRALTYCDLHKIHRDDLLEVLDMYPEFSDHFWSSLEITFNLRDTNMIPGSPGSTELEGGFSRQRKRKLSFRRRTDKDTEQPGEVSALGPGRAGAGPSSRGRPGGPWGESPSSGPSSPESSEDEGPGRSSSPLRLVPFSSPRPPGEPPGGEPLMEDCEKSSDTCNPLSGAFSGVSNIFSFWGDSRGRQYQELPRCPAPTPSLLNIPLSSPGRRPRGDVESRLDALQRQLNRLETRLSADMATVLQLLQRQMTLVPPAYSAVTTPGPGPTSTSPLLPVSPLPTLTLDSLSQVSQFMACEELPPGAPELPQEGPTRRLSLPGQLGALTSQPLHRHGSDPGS
Chain of Tyrosine-protein kinase ABL1 (P00519 whole entry): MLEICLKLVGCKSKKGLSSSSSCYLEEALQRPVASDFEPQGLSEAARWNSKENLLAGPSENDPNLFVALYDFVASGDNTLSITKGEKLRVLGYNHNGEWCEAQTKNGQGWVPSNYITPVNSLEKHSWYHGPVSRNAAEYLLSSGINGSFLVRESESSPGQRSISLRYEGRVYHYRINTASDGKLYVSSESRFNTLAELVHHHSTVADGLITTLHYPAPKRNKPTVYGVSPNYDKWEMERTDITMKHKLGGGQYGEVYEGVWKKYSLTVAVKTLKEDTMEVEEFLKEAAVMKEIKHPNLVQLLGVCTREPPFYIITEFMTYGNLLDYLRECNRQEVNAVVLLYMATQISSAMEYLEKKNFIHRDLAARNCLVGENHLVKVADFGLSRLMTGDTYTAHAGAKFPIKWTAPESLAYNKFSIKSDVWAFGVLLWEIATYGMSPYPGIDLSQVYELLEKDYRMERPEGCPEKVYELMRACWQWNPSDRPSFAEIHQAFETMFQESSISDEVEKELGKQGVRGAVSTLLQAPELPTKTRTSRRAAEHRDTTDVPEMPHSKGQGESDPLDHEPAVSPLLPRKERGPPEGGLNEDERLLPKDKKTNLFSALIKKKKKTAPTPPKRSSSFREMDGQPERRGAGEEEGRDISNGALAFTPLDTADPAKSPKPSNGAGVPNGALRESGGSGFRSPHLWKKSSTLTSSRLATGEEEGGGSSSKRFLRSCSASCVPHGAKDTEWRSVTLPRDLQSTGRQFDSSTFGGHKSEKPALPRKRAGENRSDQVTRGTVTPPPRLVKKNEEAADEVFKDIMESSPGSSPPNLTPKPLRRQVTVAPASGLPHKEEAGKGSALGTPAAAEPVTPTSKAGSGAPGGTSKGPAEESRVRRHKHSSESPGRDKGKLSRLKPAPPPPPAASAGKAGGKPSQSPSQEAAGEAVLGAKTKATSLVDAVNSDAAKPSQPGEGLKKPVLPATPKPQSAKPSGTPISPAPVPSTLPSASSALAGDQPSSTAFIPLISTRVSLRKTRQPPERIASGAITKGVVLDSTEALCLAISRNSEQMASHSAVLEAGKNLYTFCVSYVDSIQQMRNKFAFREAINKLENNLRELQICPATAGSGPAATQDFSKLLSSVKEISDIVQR
Chain of Cytochrome P450 2E1 (P05181 whole entry): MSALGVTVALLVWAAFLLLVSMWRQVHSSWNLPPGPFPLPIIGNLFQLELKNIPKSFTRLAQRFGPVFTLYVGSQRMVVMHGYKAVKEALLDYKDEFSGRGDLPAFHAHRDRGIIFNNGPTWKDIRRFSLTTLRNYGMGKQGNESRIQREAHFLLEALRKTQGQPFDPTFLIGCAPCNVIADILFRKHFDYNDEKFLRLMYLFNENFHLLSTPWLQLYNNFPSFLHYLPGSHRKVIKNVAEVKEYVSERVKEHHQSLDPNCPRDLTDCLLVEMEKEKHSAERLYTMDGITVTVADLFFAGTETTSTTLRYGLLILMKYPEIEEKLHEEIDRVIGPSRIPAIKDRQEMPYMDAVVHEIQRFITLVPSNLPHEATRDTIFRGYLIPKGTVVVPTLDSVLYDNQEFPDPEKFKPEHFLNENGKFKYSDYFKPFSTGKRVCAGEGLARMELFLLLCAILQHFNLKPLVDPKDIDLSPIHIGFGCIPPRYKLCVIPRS

Broadly, the Kd is a measure of binding affinity in units of concentration. A lower Kd goes with tighter binding. The term Papp B→A denotes how fast a substance crosses the layer from the basolateral side. The IC50 is the concentration that gives 50% inhibition. As for `Cc1ccc(C(=O)Nc2ccc(CN3CCN(C)CC3)c(C(F)(F)F)c2)cc1C#Cc1cnc2[nH]ncc2c1` [OLVEREMBATINIB], the “inhibition (INH)” value (in series [1]; on Cytochrome P450 2E1) was “Not Active” each time. For the same molecule, the outcome with BaF3 [2], in the series with KU812 and with K562 was Active. For the same molecule, the concentration at 24 h in series [3] came to 169 nM. Further, the TGI result in the series with BaF3 [4] was “Active”. The molecule also gave a dissociation constant Kd in [5] of 0.34 nM. The apparent permeability from basolateral to apical (Papp B→A) in [6] stood at 0.28 ×10⁻⁶ cm/s. Besides, the Survival in series [7] turned out to be 31.9 days. In series [8], the half-inhibitory concentration (IC50) was found to be 5.5 nM.
